According to ChEMBL document CHEMBL4196126, “Optimization of 3-Pyrimidin-4-yl-oxazolidin-2-ones as Orally Bioavailable and Brain Penetrant Mutant IDH1 Inhibitors” (ACS Med Chem Lett, 2018):
pIC50: −log10 of the molar value. Values after ≈ are worked out from the molar mass of the structure shown.

Experiments:
[1] = Clearance in Sprague-Dawley rat plasma at 1 mg/kg, iv or 10 mg/kg, po by mass spectrometry based HPLC method; format: ADME, organism-based
Outline: (§1)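 Rats and mice received a single 1 mg/kg intravenous dose and a 10 mg/kg oral dose. Plasma clearance was taken from the intravenous arm. Oral AUC and oral bioavailability were taken from the oral arm.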

[2] = AUC in Sprague-Dawley rat at 10 mg/kg, po by mass spectrometry based HPLC method; format: ADME, organism-based; conditions: in vivo; outline: as §1
[3] = Oral bioavailability in Sprague-Dawley rat at 10 mg/kg by mass spectrometry based HPLC method; format: ADME, organism-based; conditions: in vivo; outline: as §1
[4] = Solubility of the compound at pH 6.8; format: physicochemical; conditions: buffer
[5] = Ratio of AUC in Sprague-Dawley rat brain to plasma at 1 mg/kg, iv or 10 mg/kg, po; format: ADME, organism-based; conditions: read-out: Ratio AUC
[6] = Plasma protein binding in rat plasma at 5 uM after 4 hrs by rapid equilibrium dialysis based LC/MS/MS method
[7] = Plasma protein binding in mouse plasma at 5 uM after 4 hrs by rapid equilibrium dialysis based LC/MS/MS method
[8] = biological target: T1, Isocitrate dehydrogenase [NADP] cytoplasmic (Homo sapiens, UniProt O75874, R132H); test: Inhibition of IDH1 R132H mutant (unknown origin) using alphaKG as substrate in presence of NADPH by LC-MS/MS analysis
[9] = Intrinsic clearance in rat liver microsomes at 1 uM in presence of NADPH by LC-MS/MS analysis; format: ADME, microsome; conditions: read-out: CLH
[10] = biological target: T1, Isocitrate dehydrogenase [NADP] cytoplasmic; test: Inhibition of IDH1 R132H mutant (unknown origin) expressed in HCT116 cells assessed as reduction in 2-HG levels after 48 hrs by LC-MS/MS analysis; format: cell-based
[11] = Intrinsic clearance in mouse liver microsomes; format: ADME, microsome; conditions: read-out: CLH
[12] = Clearance in C57BL/6 mouse plasma at 1 mg/kg, iv or 10 mg/kg, po by mass spectrometry based HPLC method; format: ADME, organism-based; outline: as §1
[13] = AUC in C57BL/6 mouse at 10 mg/kg, po by mass spectrometry based HPLC method; format: ADME, organism-based; conditions: in vivo; outline: as §1
[14] = Oral bioavailability in C57BL/6 mouse at 10 mg/kg by mass spectrometry based HPLC method; format: ADME, organism-based; conditions: in vivo; outline: as §1
[15] = biological target: Isocitrate dehydrogenase [NADP] cytoplasmic (Homo sapiens, UniProt O75874); test: Inhibition of wild-type IDH1 (unknown origin) assessed as NADPH production using isocitrate as substrate by fluorescence assay
[16] = biological target: T1, Isocitrate dehydrogenase [NADP] cytoplasmic; test: Inhibition of IDH1 R132H mutant (unknown origin) assessed as NADPH consumption using alpha-ketoglutarate as substrate by fluorescence assay
[17] = biological target: Isocitrate dehydrogenase [NADP] cytoplasmic (Homo sapiens, UniProt O75874, R132C); test: Inhibition of IDH1 R132C mutant (unknown origin) assessed as NADPH consumption using alpha-ketoglutarate as substrate by fluorescence assay
Homo sapiens [18] = species on record: Homo sapiens; test: Selectivity ratio of IC50 for wild-type IDH1 (unknown origin) to IC50 for IDH1 R132H mutant (unknown origin)
Homo sapiens [19] = species on record: Homo sapiens; test: Selectivity ratio of IC50 for wild-type IDH1 (unknown origin) to IC50 for IDH1 R132C mutant (unknown origin)
Mus musculus [20] = test: Time at which unbound plasma concentration stays above cellular IDH1 R132H mutant inhibitory IC50 in HSD athymic nude mouse xenografted with human HCT116 cells; format: ADME, organism-based; conditions: in vivo
Outline: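 After a single 150 mg/kg oral dose in HCT116-IDH1 R132H/+ xenograft mice, unbound plasma concentration was estimated from total plasma levels corrected by mouse plasma protein binding. It was then followed over time against the HCT116-IDH1 R132H/+ cellular IC50.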

Mus musculus [21] = test: In vivo inhibition of IDH1 R132H mutant in HSD athymic nude mouse tumor xenografted with human HCT116 cells assessed as reduction in 2-HG level at 150 mg/kg, po measured 16 to 24 hrs post dose by LC-MS/MS analysis relative to control; format: functional; conditions: HCT-116, po
Outline: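 Mice bearing HCT116-IDH1 R132H/+ xenograft tumors received a single 150 mg/kg oral dose. 2-HG was measured in tumor tissue and expressed as percent inhibition relative to vehicle-treated tumors over a 16−24 h post-dose window. Plasma drug concentrations were measured alongside.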

[22] = Intrinsic clearance in human liver microsomes; format: ADME, microsome; conditions: read-out: CLH

T1 sequence (O75874 2-414 R132H limits assumed): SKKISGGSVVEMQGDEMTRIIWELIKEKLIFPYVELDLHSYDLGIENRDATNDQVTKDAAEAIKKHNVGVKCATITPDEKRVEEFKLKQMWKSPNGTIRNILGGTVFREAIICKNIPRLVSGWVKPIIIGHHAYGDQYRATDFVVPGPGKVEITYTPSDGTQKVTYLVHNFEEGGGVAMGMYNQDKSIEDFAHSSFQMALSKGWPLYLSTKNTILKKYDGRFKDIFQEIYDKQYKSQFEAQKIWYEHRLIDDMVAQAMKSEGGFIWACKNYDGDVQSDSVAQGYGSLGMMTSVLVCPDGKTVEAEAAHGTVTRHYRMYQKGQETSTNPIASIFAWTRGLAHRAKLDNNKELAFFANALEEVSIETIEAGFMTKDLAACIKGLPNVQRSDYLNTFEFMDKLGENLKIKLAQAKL
Chain of Isocitrate dehydrogenase [NADP] cytoplasmic (Homo sapiens, UniProt O75874) (O75874 whole entry): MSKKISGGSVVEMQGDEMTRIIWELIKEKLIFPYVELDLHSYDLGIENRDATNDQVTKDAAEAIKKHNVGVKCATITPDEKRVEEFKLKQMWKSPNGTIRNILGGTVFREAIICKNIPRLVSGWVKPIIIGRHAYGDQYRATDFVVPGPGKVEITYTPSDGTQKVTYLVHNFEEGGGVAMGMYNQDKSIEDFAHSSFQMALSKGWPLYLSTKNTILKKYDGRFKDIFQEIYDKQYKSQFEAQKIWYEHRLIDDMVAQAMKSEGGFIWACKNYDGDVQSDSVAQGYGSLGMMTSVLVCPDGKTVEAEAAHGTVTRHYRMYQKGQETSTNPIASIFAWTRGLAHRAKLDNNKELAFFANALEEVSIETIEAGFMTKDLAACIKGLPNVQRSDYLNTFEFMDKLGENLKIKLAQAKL
Chain of Isocitrate dehydrogenase [NADP] cytoplasmic (Homo sapiens, UniProt O75874, R132C) (O75874 2-414 R132C limits assumed): as the sequence (O75874 2-414 R132H limits assumed) above, with H131C counted along it

Work on `C[C@H](Nc1nccc(N2C(=O)OC[C@@H]2[C@H](C)F)n1)c1cn(-c2ccc(C(F)F)cc2)cn1` yielded a clearance [1] of 20 mL/min/kg, an AUC [2] of 15 µM·h and a bioavailability [3] of 82%. The solubility [4] was 422 µM (≈ 188 µg/mL), the Kp [5] was less than 0.1 and the PPB at 4 h, 5 µM [6] was 0.95. The PPB at 4 h, 5 µM [7] was 0.92.

Work on `CC(C)[C@H]1COC(=O)N1c1ccnc(N[C@@H](C)c2ncc(Oc3ccc(F)cc3)cn2)n1` yielded a pIC50 [8] of 7.41 and a microsomal CLint at 1 µM [9] of 238 µL/min/mg.

`C[C@H](Nc1ncc(F)c(N2C(=O)OC[C@@H]2[C@H](C)F)n1)c1cn(-c2ccc(Cl)cc2)cn1` showed a pIC50 [10] of 7.66 and a microsomal CLint at 1 µM [9] of 272 µL/min/mg.

For `C[C@H](Nc1nccc(N2C(=O)OC[C@@H]2[C@H](C)F)n1)c1cn(-c2ccc(Cl)cc2)cn1`, the microsomal CLint at 1 µM [9] was 148 µL/min/mg.

In the case of `CC(Nc1nccc(N2CCOC2=O)n1)c1ncc(Oc2ccc(F)cc2)cn1` (racemic), the pIC50 [8] was 5.06 and the microsomal CLint at 1 µM [9] was 35 µL/min/mg.

Work on `C[C@H](Nc1nccc(N2C(=O)OC[C@@H]2CF)n1)c1cn(-c2ccc(C(F)(F)F)cc2)cn1` yielded a pIC50 [10] of 7.41, a microsomal CLint at 1 µM [9] of 7 to 7.7 µL/min/mg and a microsomal CLint [11] of 11 µL/min/mg. The clearance [1] was 2.6 mL/min/kg, the AUC [2] was 180 µM·h and the bioavailability [3] was 127%. For the same compound, the solubility [4] was 124 µM (≈ 55.8 µg/mL), the clearance [12] was 5 mL/min/kg and the AUC [13] was 172 µM·h. For the same compound, the bioavailability [14] was 149%, the pIC50 [15] was 5.60 and the pIC50 [16] was 7.68. The pIC50 [17] was 7.35, the Ratio IC50 (Homo sapiens [18]) was 50 to 100 and the Ratio IC50 (Homo sapiens [19]) was 50 to 100. For the same compound, the Time (Mus musculus [20]) was 24 h, the inhibition in vivo at 150 mg/kg (Mus musculus [21]) was greater than 90% and the Kp [5] was 0.17. The PPB at 4 h, 5 µM [6] was 0.98 and the PPB at 4 h, 5 µM [7] was 0.98.

In the case of `C[C@H](Nc1ncc(F)c(N2CCOC2=O)n1)c1cn(-c2ccc(Cl)cc2)cn1`, the pIC50 [10] was 6.30, the microsomal CLint at 1 µM [9] was 34 µL/min/mg and the microsomal CLint [11] was 73 µL/min/mg. It also gave a microsomal CLint [22] of 59 µL/min/mg.

Work on `CC(C)[C@H]1COC(=O)N1c1ccnc(N[C@@H](C)c2nc(-c3ccccc3Cl)no2)n1` yielded a pIC50 [8] of 6.21 and a microsomal CLint at 1 µM [9] of 924 µL/min/mg.

With `CC(C)[C@H]1COC(=O)N1c1ccnc(N[C@@H](C)c2cn(-c3ccc(Cl)cc3)cn2)n1` the pIC50 [10] was 7.82 and the microsomal CLint at 1 µM [9] was 489 µL/min/mg.

`C[C@H](Nc1ncc(F)c(N2C(=O)OC(C)(C)C2(C)C)n1)c1nc(-c2ccc(Cl)cc2)no1` gave a microsomal CLint at 1 µM [9] of 170 µL/min/mg.

`C[C@H](Nc1ncc(F)c(N2C(=O)OC[C@@H]2C)n1)c1cn(-c2ccc(Cl)cc2)cn1` showed a pIC50 [10] of 7.33, a microsomal CLint at 1 µM [9] of 101 to 103 µL/min/mg and a clearance [1] of 17 mL/min/kg. For the same compound, the AUC [2] was 14 µM·h and the bioavailability [3] was 67%.

In the case of `C[C@H](Nc1ncc(F)c(N2C(=O)OC[C@@H]2CF)n1)c1cn(-c2ccc(Cl)cc2)cn1`, the pIC50 [10] was 7.62 and the microsomal CLint at 1 µM [9] was 28 µL/min/mg.

For `CC[C@H]1COC(=O)N1c1nc(N[C@@H](C)c2cn(-c3ccc(Cl)cc3)cn2)ncc1F`, the pIC50 [10] was 7.89 and the microsomal CLint at 1 µM [9] was 448 µL/min/mg.

`C[C@H](Nc1nccc(N2C(=O)OC[C@@H]2CF)n1)c1cn(-c2ccc(Cl)cc2)cn1` showed a pIC50 [10] of 7.52 and a microsomal CLint at 1 µM [9] of 75 µL/min/mg.

`C[C@H](Nc1ncc(F)c(N2C(=O)OC[C@@H]2[C@@H](C)F)n1)c1cn(-c2ccc(Cl)cc2)cn1` gave a pIC50 [10] of 6.62 and a microsomal CLint at 1 µM [9] of 237 µL/min/mg.

For `CC(C)[C@H]1COC(=O)N1c1ccnc(N[C@@H](C)c2nc(-c3ccc(Cl)cc3)no2)n1`, the microsomal CLint at 1 µM [9] was 302 µL/min/mg.
